Laboratory results: ChEMBL document CHEMBL1145212, “Fluorinated diaryl sulfides as serotonin transporter ligands: synthesis, structure-activity relationship study, and in vivo evaluation of fluorine-18-labeled compounds as PET imaging agents” (J Med Chem, 2005)

Tests used:
Rattus norvegicus [1] = test: Biodistribution of [18F]AFA in rat blood at 90 min postinjection in vivo; type: ADME, organism-based; details: 1.5 h
Summary of the method: (§1)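 Male Sprague-Dawley rats, three per time point, received the F-18 radioligand in saline (~20 µCi per rat at injection) by tail vein. Under CO2 anesthesia they were decapitated at 10, 30, 60, 90 or 120 min. Blood and dissected brain regions were weighed and gamma counted. Activity was decay-corrected, and injected dose was corrected for tail residual activity. Uptake was expressed as %ID/g versus injectate standards, mean ± SD.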

Rattus norvegicus [2] = test: Biodistribution of [18F]AFA in rat frontal cortex at 10 min postinjection in vivo; type: ADME, organism-based; summary of the method: as §1
Rattus norvegicus [3] = test: Biodistribution of [18F]AFA in rat hippocampus at 60 min postinjection in vivo; type: ADME, organism-based; details: 1 h; summary of the method: as §1
Rattus norvegicus [4] = test: Biodistribution of [18F]AFA in rat thalamus at 60 min postinjection in vivo; type: ADME, organism-based; details: 1 h
Summary of the method: (§2)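 Male Sprague-Dawley rats, three per group, received ~20 µCi of the F-18 radioligand in saline by tail-vein injection. Rats were anesthetized with CO2 and decapitated at 10, 30, 60, 90 or 120 min. Blood and brain regions were weighed and gamma-counted. %ID/g was decay- and tail-residual-corrected against F-18 standards made from the injectate and reported as mean ± SD.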

Rattus norvegicus [5] = test: Biodistribution of [18F]AFA in rat cerebellum at 90 min postinjection in vivo; type: ADME, organism-based; details: 1.5 h; summary of the method: as §1
Rattus norvegicus [6] = test: Biodistribution of [18F]AFA in rat hypothalamus at 120 min postinjection in vivo; type: ADME, organism-based; details: 2 h; summary of the method: as §1
Rattus norvegicus [7] = test: Biodistribution of [18F]AFA in rat frontal cortex at 60 min postinjection in vivo; type: ADME, organism-based; details: 1 h; summary of the method: as §1
Rattus norvegicus [8] = test: Biodistribution of [18F]AFA in rat striatum at 90 min postinjection in vivo; type: ADME, organism-based; details: 1.5 h; summary of the method: as §2
Rattus norvegicus [9] = test: Biodistribution of [18F]AFA in rat blood at 60 min postinjection in vivo; type: ADME, organism-based; details: 1 h; summary of the method: as §1
Rattus norvegicus [10] = test: Biodistribution of [18F]AFA in rat striatum at 30 min postinjection in vivo; type: ADME, organism-based; details: 0.5 h; summary of the method: as §1
Rattus norvegicus [11] = test: Biodistribution of [18F]-AFA in rat thalamus at 120 min postinjection in vivo; type: ADME, organism-based; details: 2 h; summary of the method: as §1
Rattus norvegicus [12] = test: Biodistribution of [18F]AFA in rat hypothalamus at 30 min postinjection in vivo; type: ADME, organism-based; details: 0.5 h; summary of the method: as §1
Rattus norvegicus [13] = test: Biodistribution of [18F]AFA in rat hypothalamus at 90 min postinjection in vivo; type: ADME, organism-based; details: 1.5 h; summary of the method: as §1
Rattus norvegicus [14] = organism: Rattus norvegicus; test: Specific binding of [18F]AFA in hippocampus of rat pretreated with compound 7c; n=3; type: functional
Rattus norvegicus [15] = test: Biodistribution of [18F]AFA in rat blood at 10 min postinjection in vivo; type: ADME, organism-based; summary of the method: as §1
Rattus norvegicus [16] = test: Biodistribution of [18F]AFA in rat cerebellum at 60 min postinjection in vivo; type: ADME, organism-based; details: 1 h; summary of the method: as §1
Rattus norvegicus [17] = test: Biodistribution of [18F]AFA in rat cerebellum at 120 min postinjection in vivo; type: ADME, organism-based; details: 2 h; summary of the method: as §1
Rattus norvegicus [18] = test: Biodistribution of [18F]AFA in rat frontal cortex at 120 min postinjection in vivo; type: ADME, organism-based; details: 2 h; summary of the method: as §1
Rattus norvegicus [19] = test: Biodistribution of [18F]AFA in rat cerebellum at 10 min postinjection in vivo; type: ADME, organism-based; summary of the method: as §1
Rattus norvegicus [20] = organism: Rattus norvegicus; test: Specific binding of [18F]AFA in frontal cortex of rat pretreated with compound 7c; n=3; type: functional
Rattus norvegicus [21] = test: Biodistribution of [18F]AFA in rat blood at 30 min postinjection in vivo; type: ADME, organism-based; details: 0.5 h; summary of the method: as §1
Rattus norvegicus [22] = organism: Rattus norvegicus; test: Specific binding of [18F]AFA in striatum of rat pretreated with compound 7c; n=3; type: functional
Rattus norvegicus [23] = test: Biodistribution of [18F]AFA in rat striatum at 120 min postinjection in vivo; type: ADME, organism-based; details: 2 h; summary of the method: as §1
Rattus norvegicus [24] = test: Biodistribution of [18F]AFA in rat hippocampus at 10 min postinjection in vivo; type: ADME, organism-based; summary of the method: as §1
Rattus norvegicus [25] = test: Biodistribution of [18F]AFA in rat thalamus at 90 min postinjection in vivo; type: ADME, organism-based; details: 1.5 h; summary of the method: as §2
Rattus norvegicus [26] = test: Biodistribution of [18F]AFA in rat striatum 60 min postinjection in vivo; type: ADME, organism-based; details: 1 h; summary of the method: as §1
Rattus norvegicus [27] = test: Biodistribution of [18F]AFA in rat hippocampus at 90 min postinjection in vivo; type: ADME, organism-based; details: 1.5 h; summary of the method: as §1
Rattus norvegicus [28] = test: Biodistribution of [18F]AFA in rat frontal cortex at 90 min postinjection in vivo; type: ADME, organism-based; details: 1.5 h; summary of the method: as §1
Rattus norvegicus [29] = organism: Rattus norvegicus; test: Specific binding of [18F]AFA in hypothalamus of rat pretreated with compound 7c; n=3; type: functional
Rattus norvegicus [30] = test: Biodistribution of [18F]AFA in rat frontal cortex at 30 min postinjection in vivo; type: ADME, organism-based; details: 0.5 h; summary of the method: as §1
Rattus norvegicus [31] = test: Biodistribution of [18F]AFA in rat hypothalamus at 10 min postinjection in vivo; type: ADME, organism-based; summary of the method: as §1
Rattus norvegicus [32] = test: Biodistribution of [18F]AFA in rat hippocampus at 120 min postinjection in vivo; type: ADME, organism-based; details: 2 h; summary of the method: as §1
Rattus norvegicus [33] = test: Biodistribution of [18F]AFA in rat cerebellum at 30 min postinjection in vivo; type: ADME, organism-based; details: 0.5 h; summary of the method: as §1
Rattus norvegicus [34] = organism: Rattus norvegicus; test: Specific binding of [18F]AFA in thalamus of rat pretreated with compound 7c; n=3; type: functional
Rattus norvegicus [35] = test: Biodistribution of [18F]AFA in rat hippocampus at 30 min postinjection in vivo; type: ADME, organism-based; details: 0.5 h; summary of the method: as §1
Rattus norvegicus [36] = test: Biodistribution of [18F]AFA in rat blood at 120 min postinjection in vivo; type: ADME, organism-based; details: 2 h; summary of the method: as §1
Rattus norvegicus [37] = test: Biodistribution of [18F]-AFA in rat hypothalamus at 60 min postinjection in vivo; type: ADME, organism-based; details: 1 h; summary of the method: as §1
Rattus norvegicus [38] = test: Biodistribution of [18F]AFA in rat thalamus at 10 min postinjection in vivo; type: ADME, organism-based; summary of the method: as §2
Rattus norvegicus [39] = test: Biodistribution of [18F]AFA in rat striatum at 10 min postinjection in vivo; type: ADME, organism-based; summary of the method: as §1
Rattus norvegicus [40] = test: Biodistribution of [18F]AFA in rat thalamus at 30 min postinjection in vivo; type: ADME, organism-based; details: 0.5 h; summary of the method: as §2

Biodistribution (Rattus norvegicus [1]): 0.08 %ID/g
Biodistribution (Rattus norvegicus [2]): 0.81 %ID/g
Biodistribution (Rattus norvegicus [3]): 0.23 %ID/g
Biodistribution (Rattus norvegicus [4]): 0.34 %ID/g
Biodistribution (Rattus norvegicus [5]): 0.04 %ID/g
Biodistribution (Rattus norvegicus [6]): 0.17 %ID/g
Biodistribution (Rattus norvegicus [7]): 0.28 %ID/g
Biodistribution (Rattus norvegicus [8]): 0.19 %ID/g
Biodistribution (Rattus norvegicus [9]): 0.08 %ID/g
Biodistribution (Rattus norvegicus [10]): 0.58 %ID/g
Biodistribution (Rattus norvegicus [11]): 0.16 %ID/g
Biodistribution (Rattus norvegicus [12]): 0.66 %ID/g
Biodistribution (Rattus norvegicus [13]): 0.3 %ID/g
Biodistribution (Rattus norvegicus [15]): 0.27 %ID/g
Biodistribution (Rattus norvegicus [16]): 0.07 %ID/g
Biodistribution (Rattus norvegicus [17]): 0.04 %ID/g
Biodistribution (Rattus norvegicus [18]): 0.11 %ID/g
Biodistribution (Rattus norvegicus [19]): 0.38 %ID/g
Biodistribution (Rattus norvegicus [21]): 0.16 %ID/g
Biodistribution (Rattus norvegicus [23]): 0.11 %ID/g
Biodistribution (Rattus norvegicus [24]): 0.54 %ID/g
Biodistribution (Rattus norvegicus [25]): 0.23 %ID/g
Biodistribution (Rattus norvegicus [26]): 0.26 %ID/g
Biodistribution (Rattus norvegicus [27]): 0.18 %ID/g
Biodistribution (Rattus norvegicus [28]): 0.2 %ID/g
Biodistribution (Rattus norvegicus [30]): 0.65 %ID/g
Biodistribution (Rattus norvegicus [31]): 0.73 %ID/g
Biodistribution (Rattus norvegicus [32]): 0.1 %ID/g
Biodistribution (Rattus norvegicus [33]): 0.2 %ID/g
Biodistribution (Rattus norvegicus [35]): 0.48 %ID/g
Biodistribution (Rattus norvegicus [36]): 0.07 %ID/g
Biodistribution (Rattus norvegicus [37]): 0.38 %ID/g
Biodistribution (Rattus norvegicus [38]): 0.72 %ID/g
Biodistribution (Rattus norvegicus [39]): 0.65 %ID/g
Biodistribution (Rattus norvegicus [40]): 0.69 %ID/g
SMILES: CN(C)Cc1ccccc1Sc1ccc([18F])cc1N
Specific binding (Rattus norvegicus [14]): 0.55 %ID/g
Specific binding (Rattus norvegicus [20]): 0.53 %ID/g
Specific binding (Rattus norvegicus [22]): 0.37 %ID/g
Specific binding (Rattus norvegicus [29]): 0.62 %ID/g
Specific binding (Rattus norvegicus [34]): 0.81 %ID/g
